Source: ChEMBL document CHEMBL1125468, “Extraordinarily potent antimalarial compounds: new, structurally simple, easily synthesized, tricyclic 1,2,4-trioxanes” (J Med Chem, 1992)
Converted amounts (≈) assume the structure as drawn.

Tests used:
Plasmodium falciparum [1] = assay: Parasite viability index for Plasmodium falciparum Indochina W2 by [3H]hypoxanthine uptake; format: functional, organism-based
[2] = Potency to inhibit African Sierra Leone(D-6) clone relative to artemisinin.; format: functional
How it was run: (§1)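 Ratio of artemisinin IC50 to test-compound IC50, both measured in the same [3H]hypoxanthine microdilution assay against the named clone. Parasites were at 0.5% parasitemia and 1% hematocrit, exposed for 24 h at 37 °C under low oxygen, then labelled for 18–20 h. IC50s came from a four-parameter logistic fit of duplicate wells.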

Plasmodium falciparum [3] = assay: Inhibition of Plasmodium falciparum D6 (Sierra Leone) by [3H]hypoxanthine uptake; format: functional, organism-based
[4] = Potency to inhibit Indochina(W-2) clone relative to artemisinin.; format: functional; how it was run: as §1

Row | SMILES | IC50 (Plasmodium falciparum [1]) | Relative potency [2] | IC50 (Plasmodium falciparum [3]) | Relative potency [4]
1 | CO[C@H]1O[C@]2(C)CC[C@H]3CCC[C@@H](CCOCc4c(C)noc4C)[C@]31OO2 | 0.5 ng/mL (≈ 1.31 nM) | 0.5 | 7.6 ng/mL (≈ 19.9 nM) | 2.8
2 | CO[C@H]1O[C@]2(C)CC[C@H]3CCC[C@@H](CCOS(=O)(=O)c4cccc5c(N(C)C)cccc45)[C@]31OO2 | 1.2 ng/mL (≈ 2.37 nM) | 0.2 | 16.3 ng/mL (≈ 32.2 nM) | 1.2
3 | COCC[C@@H]1CCC[C@@H]2CC[C@]3(C)OO[C@]21[C@@H](OC)O3 | 3.7 ng/mL (≈ 12.9 nM) | 0.4 | 10.7 ng/mL (≈ 37.4 nM) | 0.4
4 | COC(=O)c1ccccc1S(=O)(=O)OCC[C@@H]1CCC[C@@H]2CC[C@]3(C)OO[C@]21[C@@H](OC)O3 | 13.2 ng/mL (≈ 28.1 nM) | 0.3 | 11.3 ng/mL (≈ 24 nM) | 0.1
5 | CO[C@H]1O[C@]2(C)CC[C@H]3CCC[C@@H](CCOC(=O)N(C)C)[C@]31OO2 | 0.8 ng/mL (≈ 2.33 nM) | 1.3 | 2.9 ng/mL (≈ 8.44 nM) | 1.8
6 | CO[C@H]1O[C@]2(C)CC[C@H]3CCC[C@@H](CCOCc4ccccc4)[C@]31OO2 | 0.4 ng/mL (≈ 1.1 nM) | 0.7 | 5.4 ng/mL (≈ 14.9 nM) | 3.5
7 | C[C@@H]1CC[C@H]2[C@@H](C)C(=O)O[C@@H]3O[C@@]4(C)CC[C@@H]1[C@]32OO4 [ARTEMISININ] | 1.4 ng/mL (≈ 4.96 nM) | 1 | 3.9 ng/mL (≈ 13.8 nM) | 1
8 | COC(=O)c1ccc(C(=O)OCC[C@@H]2CCC[C@@H]3CC[C@]4(C)OO[C@]32[C@@H](OC)O4)cc1 | < 1.2 ng/mL | > 3.3 | > 1.2 ng/mL | > 1.2
9 | C=CCOCC[C@@H]1CCC[C@@H]2CC[C@]3(C)OO[C@]21[C@@H](OC)O3 | 0.6 ng/mL (≈ 1.92 nM) | 0.7 | 5.5 ng/mL (≈ 17.6 nM) | 2.3
10 | CO[C@H]1O[C@]2(C)CC[C@H]3CCC[C@@H](CCOC(=O)c4ccccc4)[C@]31OO2 | 8.2 ng/mL (≈ 21.8 nM) | 0.1 | 29.5 ng/mL (≈ 78.4 nM) | 0.2
11 | CCOP(=O)(OCC)OCC[C@@H]1CCC[C@@H]2CC[C@]3(C)OO[C@]21[C@@H](OC)O3 | < 0.9 ng/mL | 3.5 | 1.1 ng/mL (≈ 2.69 nM) | > 1.6
12 | CCN(CC)C(=O)OCC[C@@H]1CCC[C@@H]2CC[C@]3(C)OO[C@]21[C@@H](OC)O3 | < 0.4 ng/mL | 2.3 | 1.7 ng/mL (≈ 4.58 nM) | > 3.5
13 | CO[C@H]1O[C@]2(C)CC[C@H]3CCC[C@@H](CCOC(=O)N(c4ccccc4)c4ccccc4)[C@]31OO2 | < 0.2 ng/mL | 4.3 | 0.9 ng/mL (≈ 1.92 nM) | > 7
14 | CO[C@H]1O[C@]2(C)CC[C@H]3CCC[C@@H](CCOS(=O)(=O)c4ccc(C)cc4)[C@]31OO2 | 1.9 ng/mL (≈ 4.45 nM) | 0.7 | 5.6 ng/mL (≈ 13.1 nM) | 0.7
15 | CO[C@H]1O[C@]2(C)CC[C@H]3CCC[C@@H](CCOC(=O)CNC(=O)OC(C)(C)C)[C@]31OO2 | 2.5 ng/mL (≈ 5.82 nM) | 1.1 | 3.5 ng/mL (≈ 8.15 nM) | 0.6
16 | CCN(CC)C(=O)c1ccc(C(=O)OCC[C@@H]2CCC[C@@H]3CC[C@]4(C)OO[C@]32[C@@H](OC)O4)cc1 | < 1.4 ng/mL | > 2.8 | < 1.4 ng/mL | > 1
17 | CO[C@H]1O[C@]2(C)CC[C@H]3CCC[C@@H](CCOC(=O)c4ccc(C(=O)O)cc4)[C@]31OO2 | 15.7 ng/mL (≈ 37.3 nM) | 0.1 | 63.3 ng/mL (≈ 151 nM) | 0.1
18 | CO[C@H]1O[C@]2(C)CC[C@H]3CCC[C@@H](CCOC(=O)c4ccc(C(=O)OCCN(C)C)cc4)[C@]31OO2 | 3.3 ng/mL (≈ 6.71 nM) | 0.3 | 12.6 ng/mL (≈ 25.6 nM) | 0.4
